Results published in ChEMBL document CHEMBL1152365, “First experimental identification of Ras-inhibitor binding interface using a water-soluble Ras ligand” (Bioorg Med Chem Lett, 2009).
Activity calls are given as the source filed them. The calls are words filed in the database; no cut-off is given here.

Legend:
[1] = biological target: GTPase HRas (Homo sapiens) (UniProt P01112); test: Binding affinity to H-Ras expressed in BL21 De3 Escherichia coli assessed as damage to protein structure by circular dichroism
Chain of GTPase HRas (Homo sapiens) (P01112 whole entry, looked up): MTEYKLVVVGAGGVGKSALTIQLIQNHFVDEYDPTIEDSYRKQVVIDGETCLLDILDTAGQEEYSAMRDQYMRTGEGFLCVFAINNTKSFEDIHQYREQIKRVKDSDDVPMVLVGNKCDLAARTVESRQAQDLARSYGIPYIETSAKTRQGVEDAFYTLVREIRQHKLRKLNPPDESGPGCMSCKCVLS

[2] = Chemical stability at neutral pH by HPLC analysis; format: physicochemical
Method in brief: (§1)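 Stability assessed by TLC and HPLC after storage at neutral pH for months.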

[3] = Solubility in water; format: physicochemical; conditions: buffer
[4] = Solubility in TRIS buffer; format: physicochemical
[5] = system: NIH3T3; test: Antiproliferative activity against mouse NIH/3T3 cells at 450 uM after 24 hrs by coulter counter; format: functional, cell-based
[6] = biological target: GTPase HRas (Homo sapiens) (UniProt P01112); test: Binding affinity to hexa-histidine tagged H-Ras.GDP(1-166) expressed in BL21 De3 Escherichia coli by NMR binding experiment
[7] = biological target: T1, Ras-specific guanine nucleotide-releasing factor 1 (Homo sapiens) (UniProt Q13972); test: Inhibition of GST-tagged Ras-GRF1-catalyzed exchange of bound GDP on histidine-tagged recombinant H-Ras expressed in Escherichia coli M15 at 100 uM by luminescence spectrometry
T1 sequence (whole entry): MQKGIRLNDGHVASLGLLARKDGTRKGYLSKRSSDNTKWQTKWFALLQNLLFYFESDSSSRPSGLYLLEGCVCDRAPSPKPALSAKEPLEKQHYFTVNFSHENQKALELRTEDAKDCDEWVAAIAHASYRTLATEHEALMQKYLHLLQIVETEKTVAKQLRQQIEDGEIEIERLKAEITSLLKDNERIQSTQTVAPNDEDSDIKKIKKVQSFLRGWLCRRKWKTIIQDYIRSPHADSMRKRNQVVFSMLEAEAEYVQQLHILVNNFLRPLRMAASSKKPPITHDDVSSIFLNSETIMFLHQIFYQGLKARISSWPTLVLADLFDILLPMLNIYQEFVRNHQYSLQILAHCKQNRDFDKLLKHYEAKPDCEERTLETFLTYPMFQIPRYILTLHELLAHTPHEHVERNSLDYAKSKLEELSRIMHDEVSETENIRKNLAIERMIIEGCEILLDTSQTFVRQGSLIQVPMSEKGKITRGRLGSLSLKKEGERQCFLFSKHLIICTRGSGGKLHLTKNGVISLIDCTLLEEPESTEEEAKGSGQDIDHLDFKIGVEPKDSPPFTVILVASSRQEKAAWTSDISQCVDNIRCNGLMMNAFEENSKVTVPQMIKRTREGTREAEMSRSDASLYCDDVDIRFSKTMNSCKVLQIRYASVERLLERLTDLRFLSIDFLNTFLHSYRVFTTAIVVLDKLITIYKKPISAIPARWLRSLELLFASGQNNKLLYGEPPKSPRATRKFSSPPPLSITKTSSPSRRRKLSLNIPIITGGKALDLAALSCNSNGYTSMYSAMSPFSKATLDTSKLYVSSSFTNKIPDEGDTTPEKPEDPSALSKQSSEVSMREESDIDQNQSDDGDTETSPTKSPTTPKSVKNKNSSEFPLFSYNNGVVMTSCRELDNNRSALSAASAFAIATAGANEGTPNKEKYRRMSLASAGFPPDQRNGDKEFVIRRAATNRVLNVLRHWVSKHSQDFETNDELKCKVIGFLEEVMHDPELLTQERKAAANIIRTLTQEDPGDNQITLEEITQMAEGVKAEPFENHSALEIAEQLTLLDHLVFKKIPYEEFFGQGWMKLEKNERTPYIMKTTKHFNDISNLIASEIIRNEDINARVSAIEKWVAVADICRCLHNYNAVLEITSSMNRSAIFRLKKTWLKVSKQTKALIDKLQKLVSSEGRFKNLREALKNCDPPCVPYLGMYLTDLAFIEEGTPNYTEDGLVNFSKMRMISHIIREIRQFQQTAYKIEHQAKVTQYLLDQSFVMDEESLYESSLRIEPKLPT
Method in brief: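 GDP-to-mantGDP exchange measured on 0.25 µM H-Ras·GDP with […] mantGDP and 0.0625 µM RasGRF1, with compound at 0, 50, 100, 250 or 500 µM. Fluorescence read every second for at least 1500 s. Initial rate taken as first derivative at time 0 and normalized to the no-compound control set at 100. Mean of at least three independent experiments.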

[8] = biological target: GTPase HRas (Homo sapiens) (UniProt P01112); test: Binding affinity to H-Ras(1-166) expressed in BL21 De3 Escherichia coli by isothermal titration calorimetric study
[9] = system: NIH3T3; test: Antiproliferative activity against mouse NIH/3T3 cells at 150 uM after 24 hrs by coulter counter; format: functional, cell-based
[10] = Chemical stability at neutral pH by TLC analysis; format: physicochemical; method in brief: as §1
[11] = system: NIH3T3; test: Antiproliferative activity against mouse NIH/3T3 cells assessed as morphological changes at 150 uM after 48 hrs; format: functional, cell-based
[12] = biological target: GTPase HRas (Homo sapiens) (UniProt P01112); test: Binding affinity to H-Ras expressed in BL21 De3 Escherichia coli assessed as induction of protein denaturation by circular dichroism

OC[C@H]1O[C@@H](N(Cc2ccc(O)c(O)c2)OCc2ccccc2)[C@H](O)[C@@H](O)[C@@H]1O
Activity [1]: inactive | Stability [2]: Stable | solubility [3]: Soluble | solubility [4]: Soluble | Activity [5]: Active | Activity [6]: Active | inhibition [7]: 50% | Activity [8]: 37 µM | Activity [9]: Active | Stability [10]: Stable | Activity [11]: Active | Activity [12]: inactive
